Assay results taken from publication PMC5558615 (ChemMedChem, 2015).
Where a chain is given by its changes, count along the chain named.

Tests used:
[1] = molecular target: T1, saposin B (sapB) (Homo sapiens, UniProt P07602); assay: ITC, two sets of independent sites fit; type: binding
T1 sequence (P07602 195-273): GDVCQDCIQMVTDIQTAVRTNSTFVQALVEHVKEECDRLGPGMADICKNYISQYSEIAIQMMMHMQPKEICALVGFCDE
Outline: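 Ligand-into-buffer control titrations were used in the analysis. Integrated heats were plotted against the ligand/sapB dimer molar ratio and fitted to two independent site sets. Strong-site parameters were reported; for the weak set, only n2·K2·ΔH2.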

[2] = molecular target: T2, saposin B (sapB) (Homo sapiens, UniProt P07602, E263A); assay: ITC, two sets of independent sites fit; type: binding
T2 sequence (P07602 195-273 E263A): T1 sequence (P07602 195-273) with E69A

[3] = molecular target: saposin B; assay: crystal structure

| Compound | Kd [1] [µM] | Kd [2] [µM] | stoichiometry N [3] |
| --- | --- | --- | --- |
| CCN(CC)CCC[C@@H](C)Nc1ccnc2cc(Cl)ccc12 [chloroquine] | 31.8 | 23.1 | – |
| saposin B (natural protein) | – | – | 2 |
